Results as given in ChEMBL document CHEMBL1130046, “Modulation of melphalan resistance in glioma cells with a peripheral benzodiazepine receptor ligand-melphalan conjugate” (J Med Chem, 1997).

Tests used:
[1] = test system: D283 Med; assay: The compound was tested for cytotoxicity against D283 MR (human) Glioma cell lines; assay type: functional, cell-based
[2] = test system: RG2; assay: The compound was tested for cytotoxicity against RG-2 (Rat) Glioma cell lines; assay type: functional, cell-based
Outline: (§1)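 Adherent cells seeded in their usual medium and allowed to attach overnight at 37 °C. Drugs added fresh, melphalan in saline and others in ethanol (≤1% of well volume), then 48 h at 37 °C. SRB read-out: TCA fixation, SRB staining, dye taken up in 10 mM Tris, absorbance 560 nm. Growth expressed as % of control and IC50 calculated; two or three experiments. C6-MR selected by weekly 24 h melphalan steps starting at 10 µM. DAOY MR kept under 70-78 µM melphalan for 24 h every third passage.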

[3] = test system: C6; assay: The compound was tested for cytotoxicity against C6 (Rat) Glioma cell lines; assay type: functional, cell-based; outline: as §1
[4] = target: T1, Translocator protein (Rattus norvegicus, UniProt P16257); assay: The compound was tested for binding affinity against PBR(peripheral benzodiazepine receptor) in normal rat brain homogenate; assay type: tissue-based
T1 sequence (P16257 whole entry, looked up): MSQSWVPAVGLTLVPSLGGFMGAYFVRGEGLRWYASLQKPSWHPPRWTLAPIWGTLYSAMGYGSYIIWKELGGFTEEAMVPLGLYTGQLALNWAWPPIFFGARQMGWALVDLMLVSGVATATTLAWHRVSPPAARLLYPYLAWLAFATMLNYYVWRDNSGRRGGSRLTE
Outline: (§2)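 Competitive displacement of [3H]Ro 5-4864 (1 nM final, 86.9 Ci/mmol) on rat whole-brain homogenate (~200 µg protein, 50 mM Tris-HCl pH 7.4) or C6/RG-2 cell homogenate (4 µg protein, 50 mM Tris-citrate pH 7.4). Incubation 60 min at 0-4 °C, duplicate tubes. Nonspecific binding with 10 µM PK-11195. Bound ligand collected by glass-fibre filtration, counted by scintillation, fitted by nonlinear regression.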

[5] = test system: D341 cell line; assay: The compound was tested for cytotoxicity against D341 (human) Glioma cell lines; assay type: functional, cell-based
[6] = test system: D341 cell line; assay: The compound was tested for cytotoxicity against D341 MR (human) Glioma cell lines; assay type: functional, cell-based
[7] = test system: SF-126; assay: The compound was tested for cytotoxicity against SF-126 (human) Glioma cell lines; assay type: functional, cell-based; outline: as §1
[8] = test system: D283 Med; assay: The compound was tested for cytotoxicity against D283 (human) Glioma cell lines; assay type: functional, cell-based
[9] = test system: Daoy; assay: The compound was tested for cytotoxicity against DAOY (human) Glioma cell lines; assay type: functional, cell-based; outline: as §1
[10] = test system: SF-188; assay: The compound was tested for cytotoxicity against SF-188 (human) Glioma cell lines; assay type: functional, cell-based; outline: as §1
[11] = test system: Daoy; assay: The compound was tested for cytotoxicity against DAOY MR (human) Glioma cell lines; assay type: functional, cell-based; outline: as §1
[12] = target: Translocator protein (Rattus norvegicus) (UniProt P16257); assay: Benzodiazepine receptor density in normal rat brain homogenate; assay type: tissue-based; outline: as §2
Translocator protein (Rattus norvegicus), sequence (P16257 whole entry, looked up): as above

[13] = target: Translocator protein (Rattus norvegicus) (UniProt P16257); assay: Benzodiazepine receptor density in rat C6 glioma cells; assay type: cell-based; outline: as §2
[14] = target: Translocator protein (Rattus norvegicus) (UniProt P16257); assay: Benzodiazepine receptor density in rat RG-2 glioma cells; assay type: cell-based; conditions: RG2; outline: as §2
[15] = test system: C6; assay: The compound was tested for cytotoxicity against C6-MR (Rat) Glioma cell lines; assay type: functional, cell-based; outline: as §1
[16] = test system: D341 cell line; assay: Glutathione S-Transferase (GST) Activity against D 341cell line in Human Medulloblastoma Cells; assay type: functional
[17] = target: T1, Translocator protein; assay: Binding affinity for PBR (peripheral benzodiazepine receptor) in rat C6 glioma cells; assay type: cell-based; outline: as §2
[18] = test system: D341 cell line; assay: Glutathione (GSH) Concentrations D341 MR cell line in Human Medulloblastoma Cells; assay type: functional
[19] = test system: D283 Med; assay: Glutathione (GSH) Concentrations D 283 cell line in Human Medulloblastoma Cells; assay type: functional
[20] = target: T1, Translocator protein; assay: Binding affinity for PBR (peripheral benzodiazepine receptor) in rat RG-2 glioma cells; assay type: cell-based, RG2; outline: as §2
[21] = test system: Daoy; assay: The compound was tested for cytotoxicity against DAOY(human) […] cell lines; assay type: functional, cell-based; outline: as §1
[22] = test system: D283 Med; assay: Glutathione (GSH) Concentrations D 283 MR cell line in Human Medulloblastoma Cells; assay type: functional
[23] = test system: Daoy; assay: Glutathione (GSH) Concentrations DAOY MR cell line in Human Medulloblastoma Cells; assay type: functional
[24] = test system: D283 Med; assay: Glutathione S-Transferase (GST) Activity against D 283 MR cell line in Human Medulloblastoma Cells; assay type: functional
[25] = test system: D283 Med; assay: Glutathione S-Transferase (GST) Activity against D283 cell line in Human Medulloblastoma Cells; assay type: functional
[26] = test system: D341 cell line; assay: Glutathione (GSH) Concentrations D341 cell line in Human Medulloblastoma Cells; assay type: functional
[27] = test system: Daoy; assay: Glutathione S-Transferase (GST) Activity against DAOY cell line in Human Medulloblastoma Cells; assay type: functional
[28] = test system: Daoy; assay: Glutathione S-Transferase (GST) Activity against DAOY MR cell line in Human Medulloblastoma Cells; assay type: functional
[29] = test system: D341 cell line; assay: Glutathione S-Transferase (GST) Activity against D341 MR cell line in Human Medulloblastoma Cells; assay type: functional
[30] = test system: Daoy; assay: Glutathione (GSH) Concentrations DAOY cell line in Human Medulloblastoma Cells; assay type: functional

O=C1CN=C(c2ccccc2)c2cc(Cl)ccc2N1 [NORDAZEPAM]
IC50 [1]: > 200 µM
IC50 [2]: > 200 µM
IC50 [3]: > 200 µM
IC50 [4]: 520 µM
IC50 [5]: > 200 µM
IC50 [6]: > 200 µM
IC50 [7]: > 100 µM
IC50 [8]: > 200 µM
IC50 [9]: > 200 µM
IC50 [10]: > 100 µM
IC50 [11]: > 200 µM

CN1C(=O)CN=C(c2ccc(Cl)cc2)c2cc(Cl)ccc21 [RO-54864]
IC50 [2]: > 100 µM
IC50 [3]: > 200 µM
Bmax (pM (mg of protein)-1) [12]: 0.29
IC50 [7]: > 100 µM
Bmax (pM (mg of protein)-1) [13]: 22
IC50 [10]: 138 µM
Bmax (pM (mg of protein)-1) [14]: 33

N[C@@H](Cc1ccc(N(CCCl)CCCl)cc1)C(=O)O
IC50 [2]: 15.2 µM
IC50 [3]: 11 µM
IC50 [5]: 12.4 µM
IC50 [6]: 52.4 µM
IC50 [7]: 103 µM
IC50 [8]: 6.8 µM
IC50 [15]: 74.9 µM
IC50 [10]: 35.4 µM
IC50 [11]: 140 µM

CCOC(=O)[C@@H](Cc1ccc(N(CCCl)CCCl)cc1)NC(=O)CCCN1C(=O)CN=C(c2ccccc2)c2cc(Cl)ccc21
GST activity [16]: 212.6 nM min-1 (mg of protein)-1
IC50 [17]: 289 µM
IC50 [1]: 25 µM
GSH [18]: 33.2 µM/g
GSH [19]: 18.4 µM/g
IC50 [2]: 34.3 µM
IC50 [20]: 390 µM
IC50 [3]: 43.4 µM
IC50 [21]: 40 µM
IC50 [4]: 327 µM
GSH [22]: 50.7 µM/g
IC50 [5]: 25 µM
GSH [23]: 10.8 µM/g
GST activity [24]: 417.3 nM min-1 (mg of protein)-1
GST activity [25]: 150.6 nM min-1 (mg of protein)-1
IC50 [6]: 32.8 µM
IC50 [7]: 21 µM
GSH [26]: 17.5 µM/g
GST activity [27]: 88.7 nM min-1 (mg of protein)-1
IC50 [8]: 72.3 µM
GST activity [28]: 84 nM min-1 (mg of protein)-1
IC50 [15]: 74.4 µM
GST activity [29]: 327.9 nM min-1 (mg of protein)-1
IC50 [10]: 17.3 µM
IC50 [11]: 29.3 µM
GSH [30]: 11.4 µM/g
